One test concerns A549. Put plainly: Cytotoxicity against human A549 cells after 48 hrs by MTT assay. In kind it is functional, cell-based. To be noted: A549, 48 h. In outline:
(§1)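 Cells seeded at 10^5 cells/mL in 100 µL RPMI-1640 with 10% FBS; compounds added at various concentrations after 24 h and incubated 48 h. MTT (5 mg/mL stock in PBS, 50 µL per well) was added for a further incubation. Medium was discarded, formazan dissolved in DMSO, and absorbance read at 540 nm.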
Background: Tetrazolium dyes change colour on reduction, which living cells bring about.

The subject of the next test is HCT-15. Put plainly: Cytotoxicity against human HCT15 cells after 48 hrs by MTT assay. The following applies: HCT-15, 48 h. The class given is functional, cell-based. The procedure, abridged: as §1
In a further test the test system is SK-OV-3. Put plainly: Cytotoxicity against human SKOV3 cells after 48 hrs by MTT assay. In kind it is functional, cell-based. To be noted: SK-OV-3, 48 h. In outline:
as §1

The test system of the next test is SK-MEL-2. Put plainly: Cytotoxicity against human SK-MEL-2 cells after 48 hrs by MTT assay. In kind it is functional, cell-based. To be noted: SK-MEL-2, 48 h. The procedure, abridged: as §1
The species named for test [1] is Bos taurus. Put plainly: Inhibition of calf thymus topoisomerase 1-mediated relaxation of supercoiled pBR322 DNA at 20 to 100 uM after 30 mins using ethidium bromide staining by UV-light transillumination analysis. In outline: (§2)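 Plasmid pBR322 (200 ng) with 0.3 U calf thymus topo I, compound at final 20 or 100 μM, 37 °C for 30 min in relaxation buffer (35 mM Tris–HCl pH 8.0, 72 mM KCl, MgCl2, DTT, spermidine, 0.01% BSA). Stopped with SDS loading mix, run on 1% agarose in TBE for 10 h, stained with ethidium bromide (0.5 μg/mL), and UV-visualized and quantitated. Scored semiquantitatively against camptothecin.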

For test [2], the species on record is Bos taurus. Put plainly: Inhibition of calf thymus topoisomerase 1-mediated relaxation of supercoiled pBR322 DNA at 20 to 100 uM after 30 mins using ethidium bromide staining by UV-light transillumination analysis relative to camptothecin. In outline: as §2

The structures appear in SMILES notation. Activity calls are given as the source filed them. No cut-off for these calls is given here. A value given as a limit tells only on which side of the number the result lay.

Turning to `COc1ccc2c(c1)C=CCn1c-2cc2ccccc2c1=O`, the IC50 (in general, the concentration at which inhibition is half-maximal) came to 6.48 µM in the test on A549, 12.6 µM in the test with HCT-15, 24.3 µM in the test with SK-OV-3 and 7.74 µM with SK-MEL-2. Moreover, the inhibition entry in the test filed under Bos taurus [1] is “Active”.
Consider `COc1ccc2cc3n(c(=O)c2c1OC)CC=Cc1cc2c(cc1-3)OCO2`, for which the IC50 with A549 is 7.45 µM; in the test with HCT-15, 6.34 µM; in the test with SK-OV-3 it was 2.8 µM; with SK-MEL-2, 2.54 µM. Moreover, the inhibition result in the test listed under Bos taurus [1] is “Active”.
The corresponding values for `CC[C@@]1(O)C(=O)OCc2c1cc1n(c2=O)Cc2cc3ccccc3nc2-1` [CAMPTOTHECIN] are 0.091 µM, 0.166 µM, 2.54 µM, 7.86 µM and “Active”.
Take `C=CCn1c(-c2ccc(OC)cc2C=C)cc2ccccc2c1=O`: the 50% inhibitory concentration (IC50) worked out at 17.2 µM in the test with A549, 22.8 µM in the test on HCT-15, 43.8 µM in the test with SK-OV-3 and 11.6 µM in the test on SK-MEL-2. In addition, in the test filed under Bos taurus [1], the inhibition entry is “Active”.
Turning to `C=CCn1c(-c2cc3c(cc2C=O)OCO3)cc2ccccc2c1=O`, the IC50 was 87.5 µM with A549, 54.1 µM in the test on HCT-15, 56.9 µM in the test on SK-OV-3 and more than 100 µM with SK-MEL-2. The inhibition entry in the test listed under Bos taurus [1] is “Active”.
Take `C=CCn1c(-c2cc3c(cc2C=O)OCO3)cc2ccc(OC)c(OC)c2c1=O`: the half-maximal inhibitory concentration (IC50) in the test with A549 was found to be 85.1 µM; in the test on HCT-15 it was 63.9 µM; in the test with SK-OV-3, 61.7 µM; in the test on SK-MEL-2, 71.2 µM. Further, the inhibition result in the test filed under Bos taurus [1] is “Active”.
Take `COCOCc1cc2c(cc1-c1cc3ccccc3c(=O)[nH]1)OCO2`: the IC50 was 7.93 µM in the test with A549, 13.1 µM in the test with HCT-15, 22.9 µM in the test with SK-OV-3 and 64.5 µM with SK-MEL-2. Moreover, the inhibition result in the test listed under Bos taurus [2] was “Active”.
In the case of `C=CCn1c(-c2ccc(OC)cc2C=O)cc2ccccc2c1=O`, the IC50 in the test on A549 turned out to be 88.1 µM; with HCT-15, 56.5 µM; with SK-OV-3, 65.5 µM; in the test on SK-MEL-2, 88.9 µM. Moreover, in the test listed under Bos taurus [1], the inhibition result is “Active”.
Turning to `COc1cc2c(cc1OC)-c1cc3ccccc3c(=O)n1CC=C2`, the IC50 with A549 came out at 14.8 µM; in the test with HCT-15, 21.3 µM; in the test with SK-OV-3, 11 µM; with SK-MEL-2, 6.23 µM. Further, the inhibition entry in the test filed under Bos taurus [1] is “Active”.
The corresponding values for `C=CCn1c(-c2cc3c(cc2C=C)OCO3)cc2ccc(OC)c(OC)c2c1=O` are more than 100 µM, more than 100 µM, more than 100 µM, more than 100 µM and “inactive”.
As to `C=CCn1c(-c2cc3c(cc2COCOC)OCO3)cc2ccc(OC)c(OC)c2c1=O`, the IC50 with A549 is 29.9 µM; in the test with HCT-15, 28.2 µM; in the test on SK-OV-3, more than 100 µM; with SK-MEL-2, 27.4 µM. For the same compound, the inhibition result in the test listed under Bos taurus [1] is “inactive”.
As to `C=CCn1c(-c2cc(OC)c(OC)cc2C=C)cc2ccccc2c1=O`, the IC50 was 43.2 µM in the test with A549, 75.2 µM in the test with HCT-15, 35.5 µM with SK-OV-3 and 47.7 µM in the test on SK-MEL-2. Further, in the test filed under Bos taurus [1], the inhibition entry is “Active”.
Take `C=CCn1c(-c2cc(OC)c(OC)cc2C=O)cc2ccccc2c1=O`: the IC50 with A549 worked out at 76.3 µM; with HCT-15, 77.5 µM; with SK-OV-3, 85.5 µM; in the test with SK-MEL-2, 67.6 µM. For the same compound, the inhibition entry in the test filed under Bos taurus [1] was “Active”.
For the compound `C=CCn1c(-c2cc3c(cc2C=C)OCO3)cc2ccccc2c1=O`, the IC50 in the test with A549 was 19.3 µM; in the test on HCT-15 it was 11.2 µM; in the test with SK-OV-3, 13.6 µM; with SK-MEL-2 it was 9.36 µM. In addition, the inhibition result in the test filed under Bos taurus [1] was “Active”.
Taken in the same sequence, the figures for `COCOCc1cc(OC)ccc1-c1cc2ccccc2c(=O)[nH]1` were 45.3 µM, 27.5 µM, 75.5 µM, 97.6 µM and “Active”.
Taken in the same sequence, the figures for `O=c1c2ccccc2cc2n1CC=Cc1cc3c(cc1-2)OCO3` were 17.1 µM, 20.1 µM, 29.1 µM, 28.6 µM and “Active”.
Take `C=CCn1c(-c2cc3c(cc2COCOC)OCO3)cc2ccccc2c1=O`: the IC50 with A549 amounted to 19.8 µM; with HCT-15 it was 36.1 µM; in the test on SK-OV-3, 29.5 µM; in the test with SK-MEL-2 it was 15.4 µM. Also, the inhibition entry in the test filed under Bos taurus [1] is “Active”.
Take `C=CCn1c(-c2cc(OC)c(OC)cc2COCOC)cc2ccccc2c1=O`: the 50% inhibitory concentration (IC50) was determined as 88.1 µM with A549, 78.7 µM in the test with HCT-15, 37.7 µM with SK-OV-3 and 75 µM in the test on SK-MEL-2. Further, in the test listed under Bos taurus [1], the inhibition entry is “Active”.
Turning to `C=CCn1c(-c2ccc(OC)cc2COCOC)cc2ccccc2c1=O`, the IC50 in the test with A549 is more than 100 µM; in the test on HCT-15, 27.8 µM; in the test on SK-OV-3, more than 100 µM; with SK-MEL-2 it was 42.6 µM. The inhibition entry in the test listed under Bos taurus [1] is “Active”.
For `COCOCc1cc(OC)c(OC)cc1-c1cc2ccccc2c(=O)[nH]1`, the IC50 stood at 85.1 µM in the test on A549, 73.7 µM in the test on HCT-15, 87.7 µM with SK-OV-3 and 55.2 µM in the test on SK-MEL-2. The inhibition entry in the test filed under Bos taurus [1] was “Active”.

For the origin of these results see ChEMBL document CHEMBL1817602, “Synthesis of benzo[3,4]azepino[1,2-b]isoquinolin-9-ones from 3-arylisoquinolines via ring closing metathesis and evaluation of topoisomerase I inhibitory activity, cytotoxicity and docking study” (Bioorg Med Chem, 2011).
